Sampled rows, rich in hits. Any-hit rate of the full collection: about 4.9%.
STAT3 inh: IL-6 driven STAT3 reporter inhibitors, primary screen, U3A cells, luciferase, luminescence, MLSCN library. IL-6 STAT3-luciferase reporter; host cell line lacks STAT1. inhibition, % at 5.5 µM. 0.89% of 190,000 active;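 active = inhibition above the mean inhibition across all screened compounds plus 3 SD, cut at about 44% in these data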;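 also: 0% = DMSO only wells and 100% = 100 µM nifuroxazide control wells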
APP 5'UTR act: activators of APP 5'UTR luciferase reporter, primary screen, SH-SY5Y cells. SH-SY5Y APP 5'UTR luciferase reporter, luminescence; zero percent = DMSO vehicle wells. activation, % at 2 µM. 1% of 190,000 active. AID 1276, 2008;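 active = activation above a set limit, based on mean plus 3 SD of controls, cut at about 140% in these data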
NF-kB expr up: activators of NF-kB expression in neurons, primary screen, cell-based, HTS; human neuronal cells, NF-kB reporter expression; stronger effect = higher value; AID 1239, 2008; fold change at 12.5 µM; 1.6% of 190,000 active; in the data active = fold change above about 3.3
STAT1 blocker: STAT1 signaling inhibitors, primary screen, cell-based, HTS, luciferase reporter | NIH 3T3 STAT1-luciferase reporter, IFN-gamma, luminescence | AID 920, 2007 | 0.35% of 200,000 active | inhibition, % at 5.5 µM;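 active = inhibition above a set limit, the mean inhibition across all tested compounds plus 3 SD, cut at about 34% in these data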;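 also: 0% = IFN-gamma with DMSO and 100% = IFN-gamma with 300 µM nifuroxazide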
STAT1 act: STAT1 signaling activators, primary screen, cell-based, HTS, luciferase reporter; NIH 3T3 STAT1-luciferase reporter, IFN-gamma, luminescence; 100% = IFN-gamma alone, no compound; activation (% of control), % at 5.5 µM; 2.6% of 200,000 active; AID 932, 2007;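 active = activation above the screen-wide mean activation plus 3 SD, cut at about 130% in these data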;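 also: raw ratio to IFN-gamma control signal so 100% means no change and 0% no light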
STAT3 act: IL-6 driven STAT3 reporter potentiators, primary screen, U3A cells, luciferase, luminescence, MLSCN library | activation (% of control), % at 5.6 µM | IL-6 STAT3-luciferase reporter; 100% = signal with IL-6 EC80 alone | 0.91% of 190,000 active;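 active = activation above the screen-wide mean of compound activation plus 3 SD, cut at about 130% in these data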;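 also: 0% = background luminescence of wells with medium and substrate only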
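Test system: STAT3-luciferase reporter U3A cells; Detection: reporter luminescence signal; Times: 1 h compound pre-exposure, 6 h IL-6 stimulation, 37 °C; Benchmarks: IL-6-only high control; Also added: IL-6 stimulus at 33 ng/mL final.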
Starred values were filed as active, the others as inactive.

Screening COc1ccc(-c2csc(NC(=S)NC(=O)/C=C/c3ccco3)n2)cc1OC returned STAT3 inh 3, APP 5'UTR act -75, NF-kB expr up 1.3, STAT1 blocker 4, STAT1 act 96 and STAT3 act 100.
`COc1ccc(-c2csc(C)n2)cc1OC` gave STAT3 inh 10, APP 5'UTR act 14, NF-kB expr up 1.9, STAT1 blocker -5, STAT1 act 105 and STAT3 act 97.
`COc1ccc(CNCc2cccc(Oc3ccccc3)c2)cc1` gave STAT3 inh 10, APP 5'UTR act -16, NF-kB expr up 1.3, STAT1 blocker 3, STAT1 act 96 and STAT3 act 96.
`Oc1ccccc1-c1cc(-c2ccco2)[nH]n1` gave STAT3 inh -30, APP 5'UTR act 115, NF-kB expr up 3.9*, STAT1 blocker -3, STAT1 act 102 and STAT3 act 132.
For Cc1ccc(/C=N/NC(=O)c2c[nH]c3ccccc23)s1 the results were STAT3 inh -18, APP 5'UTR act 78, NF-kB expr up 3.1, STAT1 blocker -51, STAT1 act 146* and STAT3 act 119.
`COc1ccc2cc(C(c3nnnn3C3CCCC3)N3CCOCC3)c3nnnn3c2c1` (configuration not stated) gave STAT3 inh -6, APP 5'UTR act 13, NF-kB expr up 1.2, STAT1 blocker -5, STAT1 act 104 and STAT3 act 110.
Screening CCOC(=O)c1c(NC(=O)C(C)N2CCN(C(=O)c3ccco3)CC2)sc2c1CCCC2 (configuration not stated) returned STAT3 inh -1, APP 5'UTR act 1, NF-kB expr up 2.2, STAT1 blocker -3, STAT1 act 103 and STAT3 act 98.
Screening Cc1ccc(-c2nc3ccc(C(=O)O)cc3nc2-c2ccc(C)cc2)cc1 returned STAT3 inh -6, APP 5'UTR act 17, NF-kB expr up 1.2, STAT1 blocker 15, STAT1 act 86 and STAT3 act 110.
`CCc1ccc(-c2cc(C(=O)N/N=C/c3c[nH]c4ccccc34)[nH]n2)cc1` gave STAT3 inh 32, APP 5'UTR act 208*, NF-kB expr up 0.63, STAT1 blocker 6, STAT1 act 94 and STAT3 act 76.
CSc1ccccc1C(=O)Nc1nc2ccccc2[nH]1 was read as STAT3 inh 9, APP 5'UTR act 126, NF-kB expr up 2.1, STAT1 blocker -12, STAT1 act 111 and STAT3 act 96.
`CN(C)S(=O)(=O)c1cccc(C(=O)OCC(=O)Nc2sccc2C#N)c1` gave STAT3 inh -40, APP 5'UTR act -1, NF-kB expr up 1.7, STAT1 blocker -15, STAT1 act 113 and STAT3 act 134*.
`Cc1c(C(=O)OC2CCCC2C)[nH]c2c1C(=O)CCC2` (configuration not stated) gave STAT3 inh 16, APP 5'UTR act 25, NF-kB expr up 2, STAT1 blocker -10, STAT1 act 110 and STAT3 act 87.
For O=C(NCCCn1ccnc1)c1ccc(S(=O)(=O)N2CCOCC2)cc1 the results were STAT3 inh 12, APP 5'UTR act -6, NF-kB expr up 4*, STAT1 blocker 0, STAT1 act 99 and STAT3 act 97.
Screening CC(=O)c1c(C)[nH]c(C(=O)OCc2ccccc2)c1C returned STAT3 inh 18, APP 5'UTR act 50, NF-kB expr up 2.2, STAT1 blocker -47, STAT1 act 142* and STAT3 act 87.
For CC(=O)N(C)Cc1ccc(C(=O)CCl)cc1 the results were STAT3 inh -3, APP 5'UTR act -2, NF-kB expr up 3.8*, STAT1 blocker 9, STAT1 act 90 and STAT3 act 111.

Assay outcomes deposited in PubChem by several laboratories.
